# In the library only some 2% were active in any assay of this set; here they are far more common.
# NR2E3 ag-1 = NR2E3 agonists in two-hybrid cells, primary screen, cell-based, luminescence, CHO-S, Gal4-NCOR/VP16-NR2E3; Photoreceptor-specific nuclear receptor (Homo sapiens), Q9Y5X4; luciferase; inhibition of corepressor binding, % at 3.98 µM; 360,000 compounds, 0.35% hits; AID 602229, 2012;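 active = inhibition above the mean of all tested compounds plus 3 SD, cut at about 70% in these data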;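 also: 0% = DMSO with NR2E3 transfected cells and 100% = cells lacking NR2E3 construct; higher means lower luciferase signal from less NR2E3 corepressor binding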
# Target sequence (Q9Y5X4 whole entry, looked up, the tested form may be a part): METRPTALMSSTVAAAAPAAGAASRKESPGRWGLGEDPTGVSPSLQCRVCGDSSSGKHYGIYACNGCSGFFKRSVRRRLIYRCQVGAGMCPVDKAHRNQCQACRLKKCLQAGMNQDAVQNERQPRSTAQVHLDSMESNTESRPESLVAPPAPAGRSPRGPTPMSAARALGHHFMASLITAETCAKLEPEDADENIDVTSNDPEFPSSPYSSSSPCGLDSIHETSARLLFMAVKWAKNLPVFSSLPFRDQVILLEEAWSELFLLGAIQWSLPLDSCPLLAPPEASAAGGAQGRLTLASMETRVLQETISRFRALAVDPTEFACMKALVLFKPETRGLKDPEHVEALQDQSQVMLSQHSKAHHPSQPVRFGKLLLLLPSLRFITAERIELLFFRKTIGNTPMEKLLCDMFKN
# T cell HTS = modulators of CD8 T cell-vesicle binding, primary screen, mouse 2C CD8+ T cells, flow cytometry | 330,000 compounds, 0.068% hits | AID 2052, 2009 | 2C CD8+ T cell-vesicle binding; hits give low values | response (vesicle binding), % at 7 µM;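 active = response, share of CD8 T cells binding vesicles, and their 90th percentile fluorescence all below set limits, cut at about 80% in these data, passing the limit was not always enough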;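 also: values below 100% mean blocked vesicle binding to the CD8+ T cells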
#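 incubation = binding step 1.5 h, 37 °C, antibody labelling 20 min, ice | test system = 2C mouse CD8+ T cells | read-out basis = percent CD8+ FL2 mean versus row control | controls = Peptide-free naked vesicles (low) and QL9 vesicles with 0.7% DMSO vehicle (high) | detection = flow cytometry of vesicle-bound cells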
# Myeloid diff MLP = induction of myeloid progenitor differentiation, primary screen, cell-based, flow cytometry, MLPCN library. ER-HoxA9 myeloid progenitors, lysozyme-GFP differentiation. AID 624256, 2012. 360,000 compounds, 1% hits. calls only at 10 µM;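 active = normalized GFP-positive differentiation at or above the plate's own cutoff, the solvent-only control mean plus 3 SD; inconclusive = no clear call, values can overlap the other calls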;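 also: cells exposed to compound for four days before flow analysis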
# NR2E3 ag-2 = inhibitors of NR2E3-RetCOR corepressor binding, primary screen, NR2E3 agonist project, biochemical, TR-FRET, GST-NR2E3, biotin-RetCOR. 320,000 compounds, 0.12% hits. inhibition of corepressor binding, % at 4.78 µM. Photoreceptor-specific nuclear receptor (Homo sapiens), Q9Y5X4. AID 2300, 2010. 1536-well;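 active = percent inhibition above the cutoff of mean plus 3 SD of all tested compounds, set per screening campaign, cut at about 20% in these data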;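 also: 0% = DMSO wells and 100% = biotin wells as full block of FRET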
#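 Material: NR2E3–RetCOR corepressor complex / Incubation: Compound–protein incubation for 5 h at 4 °C / Dosing: compound at 4.8 µM, single dose / Detection: time-resolved FRET / Benchmarks: high control biotin, low control 0.6% DMSO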
# FXN GAA850 act = FXN promoter activators, primary screen, cell-based, luciferase luminescence, HEK293 lucGAA850; AID 540364, 2011; activation, % at 6 µM; HEK293 lucGAA850 FXN promoter luciferase reporter, 24 h; percent of 10 µM SAHA response; 360,000 compounds, 0.56% hits;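 active = activation above the average of all compounds screened plus 3 SD, cutoff fixed separately per campaign, cut at about 7.5% in these data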;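 also: 0% = DMSO wells and 100% = 10 µM SAHA wells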
# * hit, by the source's call; i = inactive; ? = inconclusive; nt = no result given; + = active, no number; ! = not active in a repeat.
SMILES,NR2E3 ag-1,T cell HTS,Myeloid diff MLP,NR2E3 ag-2,FXN GAA850 act
O=C(COc1ccccc1F)NCC(c1ccco1)N1CCCC1 (stereo not given),-3.4,49.5*,i,-2.9,0.6
O=C(NC1CC1)C1CCN(C2CCN(C(=O)CSc3ccccc3)CC2)CC1,-4.0,174.4,i,-1.3,0.6
CCC(C)(C(=O)NC1CCCC1)N(Cc1cccs1)C(=O)Cc1cccs1 (stereo not given),-15.7,34.6*,i,-0.1,1.7
O=C(NCc1ccccn1)c1cc(-c2ccc(-c3ccccc3)cc2)nc2ccccc12,-121.8,272.8,+,3.7,-3.7
COc1ccc(/C=C/C(=O)NC(=S)Nc2ccc(Br)cn2)cc1,-39.5,325.7,i,-1.8,4.7
CCOC(=O)c1ccc(NC(=O)Nc2cccc(C)n2)cc1,-3.1,343.1,i,0.0,2.1
C=CCN(CC=C)c1nc2ccccc2nc1C(C#N)C(=O)OC(C)C (stereo not given),-26.1,217.0,+,0.4,0.3
Cn1c(SCC(=O)c2ccccc2)nc2cccnc21,-13.3,i,i,-0.6,1.7
S=C(Nc1ccccn1)Nc1ccccc1Cl,-47.8,129.8,i,-0.3,2.7
COCC(C)OC(=O)C(C#N)c1nc2ccccc2nc1N1CCN(Cc2ccccc2)CC1 (stereo not given),-2.6,695.2,i,0.6,-0.1
Cc1ccc(NC(=O)[C@H](Cc2c[nH]c3ccccc23)NC(=O)[C@@H]2Cc3ccccc3CN2)c(C)c1,8.5,265.1,+,-4.9,-9.6
COc1cccc(-c2csc(/C(C#N)=C/Nc3cc4oc5ccccc5c4cc3OC)n2)c1,-24.5,240.5,i,1.1,1.0
CCCCCCSc1ccc(-c2nc3cnccn3c2NCCCC)cc1,-6.6,351.1,+,nt,1.9
CC(=O)C1=C(O)C(=O)N(CCCn2ccnc2)C1c1ccc(Br)cc1 (stereo not given),-27.8,602.8,+,5.4,3.4
Oc1cccc2ccc(/C=C/c3ccccc3Br)nc12,-131.1,230.6,i,3.5,-0.1
CC1(C(=O)NS(=O)(=O)c2ccccc2Cl)CCN1C(=O)Cc1ccccc1Cl (stereo not given),16.3,nt,i,nt,-2.3
CCCNCc1cc(OC)c(OCCC)cc1Cl,-23.3,337.4,+,1.4,0.6
COc1ccc(-n2ncc3c2CC(C)(C)CC3NC(=O)c2cn[nH]c2)cc1 (stereo not given),0.3,254.3,i,nt,0.6
N=c1n(CCN2CCCCC2)c2ccccc2n1CC(=O)c1cccc([N+](=O)[O-])c1,-2.7,160.7,+,3.4,1.8
CCN(CC(=O)Nc1c(C(=O)OC)[nH]c2ccc(Cl)cc12)c1ccc2c(c1)OCO2,6.1,428.1,+,0.4,0.5
CC(Oc1cccnc1[N+](=O)[O-])C(=O)Nc1ccc(Cl)cn1 (stereo not given),0.9,948.9,i,1.1,-1.4
C=CCN1C(=O)/C(=C/C=C2/N(CC)c3ccc(S(=O)(=O)N(C)C)cc3N2CC)SC1=S,-5.6,63.9,+,0.9,1.3
ClCC1NCC(c2ccccc2Cl)c2c1[nH]c1ccccc21 (stereo not given),-11.0,600.0,+,-1.6,-1.4
COc1ccc(-c2nc(SCc3ccc(C#N)cc3)[nH]c(=O)c2C#N)cc1,-18.8,84.4,i,-2.8,2.3
COc1ccccc1NC(=O)Cn1cnc2sc(C(=O)Nc3cc(OC)c(OC)c(OC)c3)c(C)c2c1=O,-4.2,307.8,i,0.9,-1.2
SMILES,NR2E3 ag-1,T cell HTS,Myeloid diff MLP,NR2E3 ag-2,FXN GAA850 act
Cc1ccc(S(=O)(=O)NC(=O)Cn2nnc(-c3ccccc3)c2COc2ccc3ccccc3c2)cc1,5.4,nt,i,nt,-0.2
CCOC(=O)c1ccc(N=c2sc(C(=O)OC)cc(=O)n2CCCN2CCOCC2)cc1,-13.5,i,+!,-1.1,1.1
COc1ccc(NC(=O)CSCC(=O)N(C)CC(=O)Nc2cccc3ccccc23)cc1,-20.0,192.8,i,1.9,-0.3
COc1ccc(C2C(C(C)=O)=C(O)C(=O)N2CCCn2ccnc2)cc1OC (stereo not given),11.2,430.7,i,0.2,0.3
NC(COCc1ccccc1)c1csc(Nc2ccccn2)n1 (stereo not given),-5.2,nt,i,nt,2.1
COc1ccc(-c2nnn(CC(=O)N(Cc3cccs3)C(C)C(=O)NC3CCCC3)n2)cc1OC (stereo not given),-20.0,133.7,+,-1.5,3.5
COc1ccc(F)cc1C1=CC(=O)C[C@H](c2ccc3c(c2)OCO3)C1,-62.5,282.5,+,0.0,-3.4
CCOC(=O)N1CCN(S(=O)(=O)N2CCCC(C(=O)NCc3cccc(OC)c3)C2)CC1 (stereo not given),16.1,324.8,+,0.5,-0.3
O=C(NCc1ccccc1)c1cccc(COc2ccccc2Cl)c1,-153.8,380.4,i,3.2,3.8
COc1ccc(C)cc1-n1c(SCC(=O)NC2CC2)nc2ccccc2c1=O,-37.6,520.3,i,4.1,-6.0
Cc1cc(/C=N\NC(=O)CC(=O)NC2CCCCC2)c(C)n1-c1ccc(Cl)c(Cl)c1,12.5,253.2,+,-5.6,2.2
CC(C)=CCC/C(C)=C/CNC(=O)C[C@H]1C[C@H](C(=O)N2CCCCC2)[C@@]2(C)c3[nH]c4cc(CCC(=O)N(C)C)ccc4c3CCN2C1=O,31.3,nt,?,nt,-2.3
Cc1ccc(-n2ncc3c(NCc4ccco4)ncnc32)cc1C,-42.3,278.3,i,0.1,1.4
C#Cc1ccc([C@@H]2C=C(C(=O)OCC=C)O[C@H](OCc3ccc(CO)cc3)C2)cc1,-16.7,263.4,i,0.5,0.9
O=C1c2cccc3c([N+](=O)[O-])ccc(c23)C(=O)N1CCc1ccccn1,-15.5,394.1,?,-1.8,0.9
Cc1ncc([N+](=O)[O-])n1Cc1cccc(F)c1,0.4,72.2*,i,3.4,-2.9
COc1ccc(CCC(=O)Nc2cccc(S(=O)(=O)N3CCCCCC3)c2)cc1OC,-15.1,217.3,i,1.7,-0.9
COc1ccc(Nc2nc3cc(C)ccc3cc2C#N)cc1,-17.2,271.5,+,4.5,2.1
C=CC[n+]1ccc(/C=C2\C=Cc3cc(C)ccc3N2CC)c2ccccc21,93.2*,nt,?,nt,-8.4
O=C(c1ccc(N2C(=O)C3CC=C(Cl)CC3C2=O)cc1)N1CCCCC1 (stereo not given),-19.8,0.0*,i,1.1,2.8
CCOc1ccc(C(=O)O[C@H]2[C@H](Cc3ccccc3)NS(=O)(=O)[C@H]3C[C@@H]4C=C[C@]23O4)cc1,-12.0,211.9,+,3.5,0.7
COCCCNCCCCOc1ccc(OCc2ccccc2)cc1,-27.7,243.7,i,4.5,3.8
C#CCSc1nnc(-c2c[nH]c3ccccc23)n1C,-40.1,245.6,+,-1.7,-0.8
